The results in this text go back to ChEMBL document CHEMBL3112522, “Bicyclic brominated furanones: a new class of quorum sensing modulators that inhibit bacterial biofilm formation” (Bioorg Med Chem, 2014).

The subject of data set [1] is Escherichia coli. In words: Antibacterial activity against Escherichia coli RP437 expressing red fluorescence protein assessed as inhibition of biofilm formation measured as reduction in surface area at 200 uM after 24 hrs by confocal laser scanning microscopic analysis. The format is functional, organism-based. The procedure, abridged:
(§1)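 E. coli RP437 (pRSH103, red fluorescent; grown in LB with 10 µg/mL tetracycline) formed biofilms on 316 stainless-steel coupons with 200 µM compound or 0.4% DMSO control, static, 37 °C, 24 h. Coupons rinsed three times in 0.9% NaCl, then imaged by CLSM. COMSTAT gave biomass, mean thickness and surface area from z-stacks at four locations, normalized to the BF-free control. Four replicates.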

The test system of data set [2] is Escherichia coli. Kind of data set: Antibacterial activity against Escherichia coli RP437 expressing red fluorescence protein assessed as inhibition of biofilm formation measured as reduction in mean thickness of biofilm at 200 uM after 24 hrs by confocal laser scanning microscopic analysis. The class given is functional, organism-based. An outline of the steps: as §1

Data set [3] can be described thus: Cytotoxicity against human SK-N-SH cells assessed as cell survival at 400 uM incubated for 1 hr followed by compound washout measured after 24 hrs by CCK-8 assay relative to control. The format is cell-based. The conditions noted are these: read-out: Survival. An outline of the steps: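 SK-N-SH cells were grown in EMEM with 10% FBS, penicillin/streptomycin and 2.0 mM L-glutamine at 37 °C, 5% CO2. Wells were seeded at 5×10^4 cells/mL and left 24 h to adhere. Cells were exposed for 1 h in fresh medium, with DMSO-matched controls, then washed twice. After 0, 24 or 48 h recovery, CCK-8 A450 was read. Survival = (sample−medium)/(control−medium)×100.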
(Formazan colour is commonly taken as a measure of viable cells.)

Data set [4] deals with Pseudomonas aeruginosa. Kind of data set: Inhibition of quorum sensing system in Pseudomonas aeruginosa PAO-JP2 assessed as reduction of elastase B production after 24 hrs by congo-red staining-based assay. An outline of the steps: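 PAO-JP2 grown in PTSB at 37 °C, subcultured at OD600 0.05 with 5 µM 3-oxo-C12-HSL and 10 µM C4-HSL ± compound, shaken at 250 rpm for 24 h. Filtered supernatant (100 µL) incubated with Elastin-Congo red (4.5 mg in 900 µL Tris-HCl pH 7.2, 1 mM CaCl2) for 24 h at 37 °C, stopped with EDTA. A490 read minus bacteria-free blank, normalized to control. Four replicates.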

The target of data set [5] is T1, HTH-type quorum-sensing regulator RhlR (Pseudomonas aeruginosa (strain ATCC 15692 / PAO1 / 1C / PRS 101 / LMG12228)) (UniProt P54292).
T1 sequence (whole entry): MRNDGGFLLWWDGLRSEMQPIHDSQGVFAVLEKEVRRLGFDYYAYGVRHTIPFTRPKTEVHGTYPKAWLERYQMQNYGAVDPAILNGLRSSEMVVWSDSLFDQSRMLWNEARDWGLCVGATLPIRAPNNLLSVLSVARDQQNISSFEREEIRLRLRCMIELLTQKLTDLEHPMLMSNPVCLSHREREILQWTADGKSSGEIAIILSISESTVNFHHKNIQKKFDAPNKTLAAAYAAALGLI
In words: Agonist activity at RhlR in Pseudomonas aeruginosa PAO-JP2 expressing RhlI assessed as effect on GFP production at 50 to 300 uM after 24 hrs by fluorescence assay in presence of 3-oxo-C12-HSL and C4-HSL relative to control. The procedure, abridged: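 PAO-JP2 (prhlI-LVAgfp) grown in M9 with 300 µg/mL carbenicillin to OD600 0.1, dosed with 1 µM 3-oxo-C12-HSL and 10 µM C4-HSL ± compound, shaken at 250 rpm and 37 °C for 24 h. GFP read at ex 500/em 540 nm, M9 background subtracted, divided by OD600 and normalized to the BF-free control. Four replicates.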

In data set [6] the target is T1, HTH-type quorum-sensing regulator RhlR (Pseudomonas aeruginosa (strain ATCC 15692 / PAO1 / 1C / PRS 101 / LMG12228)). Kind of data set: Agonist activity at RhlR in Pseudomonas aeruginosa PAO1 expressing RhlI assessed as effect on GFP production at 50 to 300 uM after 24 hrs by fluorescence assay relative to control. An outline of the steps:
(§2)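 PAO1 (prhlI-LVAgfp) grown in M9 with 300 µg/mL carbenicillin to OD600 0.1, exposed to compound at 50, 150 or 300 µM for 24 h at 37 °C with shaking at 250 rpm. Fluorescence read at ex 500/em 540 nm, M9 background subtracted, divided by OD600 and normalized to the BF-free control. Four replicates.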

For data set [7], the target named is T2, Transcriptional activator protein LasR (Pseudomonas aeruginosa (strain ATCC 15692 / PAO1 / 1C / PRS 101 / LMG12228)) (UniProt P25084).
T2 sequence (whole entry): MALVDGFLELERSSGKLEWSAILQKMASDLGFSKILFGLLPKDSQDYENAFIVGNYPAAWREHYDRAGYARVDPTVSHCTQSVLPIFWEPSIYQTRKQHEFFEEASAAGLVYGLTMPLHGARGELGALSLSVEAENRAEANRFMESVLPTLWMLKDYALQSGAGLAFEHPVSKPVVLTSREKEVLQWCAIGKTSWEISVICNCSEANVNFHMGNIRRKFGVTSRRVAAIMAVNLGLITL
Kind of data set: Antagonist activity at LasR in Pseudomonas aeruginosa PAO1 expressing LasI assessed as inhibition of GFP production at 300 uM after 24 hrs by fluorescence assay relative to control.

The target in data set [8] is T2, Transcriptional activator protein LasR (Pseudomonas aeruginosa (strain ATCC 15692 / PAO1 / 1C / PRS 101 / LMG12228)). In words: Antagonist activity at LasR in Pseudomonas aeruginosa PAO1 expressing LasI assessed as inhibition of GFP production at 50 to 150 uM after 24 hrs by fluorescence assay.
In data set [9] the test system is Escherichia coli. In words: Antibacterial activity against Escherichia coli RP437 expressing red fluorescence protein assessed as inhibition of biofilm formation at 200 uM after 24 hrs by confocal laser scanning microscopic analysis. The format is functional, organism-based. The procedure, abridged: as §1
Data set [10] concerns Pseudomonas aeruginosa. Kind of data set: Antibacterial activity against Pseudomonas aeruginosa PAO1 expressing green fluorescence protein assessed as inhibition of biofilm formation measured as reduction in surface area at 400 uM after 24 hrs by confocal laser scanning microscopic analysis relative to control. The class given is functional, organism-based.
Data set [11] deals with Pseudomonas aeruginosa. In words: Antibacterial activity against Pseudomonas aeruginosa PAO1 expressing green fluorescence protein assessed as inhibition of biofilm formation measured as reduction in mean thickness of biofilm at 400 uM after 24 hrs by confocal laser scanning microscopic analysis relative to control. The class given is functional.
For data set [12], the target named is T1, HTH-type quorum-sensing regulator RhlR (Pseudomonas aeruginosa (strain ATCC 15692 / PAO1 / 1C / PRS 101 / LMG12228)). Kind of data set: Agonist activity at RhlR in Pseudomonas aeruginosa PAO1 expressing RhlI assessed as stimulation of GFP production at 300 uM after 24 hrs by fluorescence assay relative to control. The procedure, abridged:
as §2

Data set [13] has the same target. Kind of data set: Agonist activity at RhlR in Pseudomonas aeruginosa PAO1 expressing RhlI assessed as stimulation of GFP production at 150 uM after 24 hrs by fluorescence assay relative to control. The procedure, abridged: as §2
Data set [14] concerns the target T2, Transcriptional activator protein LasR (Pseudomonas aeruginosa (strain ATCC 15692 / PAO1 / 1C / PRS 101 / LMG12228)). Kind of data set: Antagonist activity at LasR in Pseudomonas aeruginosa PAO1 expressing LasI assessed as inhibition of GFP production at 50 to 300 uM after 24 hrs by fluorescence assay relative to control.

Activity calls are given as the source filed them. The calls are words filed in the database; no cut-off is given here.

Take `O=C1C=C2CCCC(Br)=C2O1`: the inhibition entry (with Escherichia coli [1]; in the data set on Escherichia coli [2]; in [8]; in the data set on Escherichia coli [9]; in the data set with Pseudomonas aeruginosa [10]) was “Active” in each case. Besides, the viability at 1 h, 400 µM in [3] was determined as 50%. Moreover, the inhibition result in the data set on Pseudomonas aeruginosa [4] was “Dose-dependent effect”; in data set [7] it was 78%. Besides, the result in data set [5] and in data set [6] was inactive. In the data set on Pseudomonas aeruginosa [11] (PAO1, 24 h), the inhibition at 400 µM came out at 60%.

On to `O=C1C=C2CCC(Br)=C2O1`, for which the inhibition entry (in the data set with Escherichia coli [1]; with Escherichia coli [2]; in data set [14]; in the data set on Escherichia coli [9]; in the data set on Pseudomonas aeruginosa [10]) was “Active” throughout. The viability at 1 h, 400 µM in data set [3] came out at 21%. Also, in data set [5], the outcome was Active. For the same molecule, the Activity in data set [12] is 165%; in data set [13], 82.6%. The inhibition result in the data set on Pseudomonas aeruginosa [11] was “inactive”.

On to `O=C1C=C2CCCCC(Br)=C2O1`, for which the inhibition result (in the data set on Escherichia coli [1]; in the data set with Escherichia coli [2]; in data set [8]; with Escherichia coli [9]; in the data set on Pseudomonas aeruginosa [10]) was “Active” in each case. In addition, in [3], the viability at 1 h, 400 µM was 7%. The outcome in data set [5] and in data set [6] was inactive. Besides, the inhibition in data set [7] turned out to be 69%.

As a reminder, the inhibition is the relative decrease from the control value, in per cent.
